The source made the active and inactive calls. No cut-off for these calls is given here.

The values that follow come from ChEMBL document CHEMBL4680191, “Discovery of novel akt1 inhibitor induces autophagy associated death in hepatocellular carcinoma cells” (Eur J Med Chem, 2020).

Sequence of RAC-beta serine/threonine-protein kinase (Homo sapiens), P31751 [S474D] (P31751 whole entry S474D): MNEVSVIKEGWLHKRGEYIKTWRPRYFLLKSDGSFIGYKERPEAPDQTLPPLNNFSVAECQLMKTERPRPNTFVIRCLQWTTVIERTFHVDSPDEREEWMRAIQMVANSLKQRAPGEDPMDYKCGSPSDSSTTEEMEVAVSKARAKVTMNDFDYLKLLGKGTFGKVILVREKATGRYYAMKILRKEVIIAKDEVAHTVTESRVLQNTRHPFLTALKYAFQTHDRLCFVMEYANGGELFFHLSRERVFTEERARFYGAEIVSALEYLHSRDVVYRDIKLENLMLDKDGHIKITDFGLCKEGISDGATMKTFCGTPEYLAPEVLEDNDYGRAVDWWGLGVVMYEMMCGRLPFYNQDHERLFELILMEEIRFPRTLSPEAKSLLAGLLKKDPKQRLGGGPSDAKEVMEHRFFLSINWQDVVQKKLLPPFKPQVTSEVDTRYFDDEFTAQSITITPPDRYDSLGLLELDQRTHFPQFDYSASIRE
Sequence of RAC-gamma serine/threonine-protein kinase (Homo sapiens), Q9Y243 [S472D] (Q9Y243 whole entry S472D): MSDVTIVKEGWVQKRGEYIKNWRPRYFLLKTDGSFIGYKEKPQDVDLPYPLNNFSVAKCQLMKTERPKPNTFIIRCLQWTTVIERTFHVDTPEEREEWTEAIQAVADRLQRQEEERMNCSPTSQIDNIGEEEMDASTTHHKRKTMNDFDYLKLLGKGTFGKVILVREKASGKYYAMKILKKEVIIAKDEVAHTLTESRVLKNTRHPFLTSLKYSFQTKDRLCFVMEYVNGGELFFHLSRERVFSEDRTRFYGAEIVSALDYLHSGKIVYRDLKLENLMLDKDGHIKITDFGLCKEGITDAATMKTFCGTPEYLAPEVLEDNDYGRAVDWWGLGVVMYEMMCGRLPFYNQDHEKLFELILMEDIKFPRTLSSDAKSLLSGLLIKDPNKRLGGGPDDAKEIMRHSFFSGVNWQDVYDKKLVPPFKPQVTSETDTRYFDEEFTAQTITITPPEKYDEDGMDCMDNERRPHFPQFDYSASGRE
Sequence of RAC-gamma serine/threonine-protein kinase (Q9Y243 2-479 S472D limits assumed): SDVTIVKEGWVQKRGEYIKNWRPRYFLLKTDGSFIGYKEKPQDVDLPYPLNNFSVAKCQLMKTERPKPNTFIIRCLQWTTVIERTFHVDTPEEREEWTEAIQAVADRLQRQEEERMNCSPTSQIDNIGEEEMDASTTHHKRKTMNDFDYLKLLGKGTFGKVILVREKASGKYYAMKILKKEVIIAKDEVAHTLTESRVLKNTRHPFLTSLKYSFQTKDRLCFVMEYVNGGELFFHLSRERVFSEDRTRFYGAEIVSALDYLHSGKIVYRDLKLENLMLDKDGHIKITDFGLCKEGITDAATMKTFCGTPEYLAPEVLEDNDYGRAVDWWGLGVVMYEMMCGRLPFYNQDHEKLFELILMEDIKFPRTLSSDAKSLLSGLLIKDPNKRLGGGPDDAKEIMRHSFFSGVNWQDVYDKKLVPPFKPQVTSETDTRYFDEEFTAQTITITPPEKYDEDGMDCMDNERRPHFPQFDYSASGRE

One experiment has as its system RAC-gamma serine/threonine-protein kinase (Homo sapiens), Q9Y243 [S472D]. In words: Inhibition of full length human Akt3 S472D mutant assessed as remaining activity at 1 uM using GRPRTSSFAEGKK as substrate incubated for 40 mins by scintillation counting method relative to control. The method, boiled down: (§1)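 Eurofins KinaseProfiler kinase assay on human Akt1, Akt2 and Akt3. Compounds were tested at 1 µM. Residual kinase activity is reported as % of control.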
Take `CC(C)NCC(C(=O)N1CCN(c2ncnc3sc4c(c23)CCN(C)C4)CC1)c1ccc(Cl)cc1` (stereo not drawn): the Activity was 69%.

Regarding `CCNCC(C(=O)N1CCN(c2ncnc3sc4c(c23)CCC4)CC1)c1ccc(Cl)cc1` (stereo not drawn), the Activity stood at 21%.

Regarding `COc1ccc(C(CNC(C)C)C(=O)N2CCN(c3ncnc4sc5c(c34)CCN(C)C5)CC2)cc1` (stereo not drawn), the Activity amounted to 76%.

In the case of `CCCCNCC(C(=O)N1CCN(c2ncnc3sc4c(c23)CCC4)CC1)c1ccc(Cl)cc1` (stereo not drawn), the Activity amounted to 15%.

For `CN1CCc2c(sc3ncnc(N4CCN(C(=O)C(CNC5CCCCC5)c5ccc(Cl)cc5)CC4)c23)C1` (stereo not drawn), the Activity was determined as 69%.

Take `CC(C)NCC(C(=O)N1CCN(c2ncnc3sc4c(c23)CCN(C)C4)CC1)c1ccc(Br)cc1` (stereo not drawn): the Activity amounted to 72%.

A further experiment concerns SMMC-7721. The experiment in a line: Cytotoxicity against human SMMC-7721 cells assessed as reduction in cell viability by MTT assay. It is filed as functional, cell-based. The method, boiled down:
(§2)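 Hepatoma cells were grown in DMEM with 10% FBS and streptomycin, then treated with compounds. Viability was read by MTT.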
One may read the IC50 as the point on the concentration scale where inhibition reaches its midpoint. As for `CC(C)NC[C@@H](C(=O)N1CCN(c2ncnc3c2[C@H](C)C[C@H]3O)CC1)c1ccc(Cl)cc1` [IPATASERTIB], the 50% inhibitory concentration (IC50) came to 661 nM.

For `CCNCC(C(=O)N1CCN(c2ncnc3sc4c(c23)CCC4)CC1)c1ccc(Cl)cc1` (stereo not drawn), the IC50 was determined as 1250 nM.

Take `CCCCNCC(C(=O)N1CCN(c2ncnc3sc4c(c23)CCC4)CC1)c1ccc(Cl)cc1` (stereo not drawn): the 50% inhibitory concentration (IC50) is 1350 nM.

Another experiment concerns HepG2. In words: Cytotoxicity against human HepG2 cells assessed as reduction in cell viability by MTT assay. It is filed as functional, cell-based. The method in brief:
as §2
(In general: Formazan colour is commonly taken as a measure of viable cells.)
Turning to `CC(C)NC[C@@H](C(=O)N1CCN(c2ncnc3c2[C@H](C)C[C@H]3O)CC1)c1ccc(Cl)cc1` [IPATASERTIB], the IC50 was 268 nM.

For `CCNCC(C(=O)N1CCN(c2ncnc3sc4c(c23)CCC4)CC1)c1ccc(Cl)cc1` (stereo not drawn), the IC50 is 580 nM.

As to `CCCCNCC(C(=O)N1CCN(c2ncnc3sc4c(c23)CCC4)CC1)c1ccc(Cl)cc1` (stereo not drawn), the half-inhibitory concentration (IC50) was determined as 914 nM.

In another experiment the target is cAMP-dependent protein kinase catalytic subunit alpha (Homo sapiens) (UniProt P17612). In words: Inhibition of full length human PKAcalpha assessed as remaining activity at 1 uM using LRRASLG as substrate incubated for 40 mins by scintillation counting method relative to control. The method in brief: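 Run as an outsourced KinaseProfiler service, with human PKA and Akt1, Akt2 and Akt3 in the same panel. Each compound was tested at a single 1 µM concentration, and the result is reported as kinase activity remaining, as a percentage of control.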
Consider `CC(C)NCC(C(=O)N1CCN(c2ncnc3sc4c(c23)CCN(C)C4)CC1)c1ccc(Cl)cc1` (stereo not drawn), for which the Activity stood at 72%.

As to `CCNCC(C(=O)N1CCN(c2ncnc3sc4c(c23)CCC4)CC1)c1ccc(Cl)cc1` (stereo not drawn), the Activity was 31%.

For `COc1ccc(C(CNC(C)C)C(=O)N2CCN(c3ncnc4sc5c(c34)CCN(C)C5)CC2)cc1` (stereo not drawn), the Activity is 95%.

For `CCCCNCC(C(=O)N1CCN(c2ncnc3sc4c(c23)CCC4)CC1)c1ccc(Cl)cc1` (stereo not drawn), the Activity came to 37%.

Take `CN1CCc2c(sc3ncnc(N4CCN(C(=O)C(CNC5CCCCC5)c5ccc(Cl)cc5)CC4)c23)C1` (stereo not drawn): the Activity came to 95%.

With `CC(C)NCC(C(=O)N1CCN(c2ncnc3sc4c(c23)CCN(C)C4)CC1)c1ccc(Br)cc1` (stereo not drawn), the Activity is 88%.

For a further experiment, the species on record is Homo sapiens. In words: Inhibition of full length human Akt1 […] mutant assessed as remaining activity at 1 uM using GRPRTSSFAEGKK as substrate incubated for 40 mins by scintillation counting method relative to control. The method, boiled down:
as §1
`CC(C)NCC(C(=O)N1CCN(c2ncnc3sc4c(c23)CCN(C)C4)CC1)c1ccc(Cl)cc1` (stereo not drawn): the Activity was found to be 50%.

Consider `CCNCC(C(=O)N1CCN(c2ncnc3sc4c(c23)CCC4)CC1)c1ccc(Cl)cc1` (stereo not drawn), for which the Activity is 1%.

Regarding `COc1ccc(C(CNC(C)C)C(=O)N2CCN(c3ncnc4sc5c(c34)CCN(C)C5)CC2)cc1` (stereo not drawn), the Activity came out at 81%.

For `CCCCNCC(C(=O)N1CCN(c2ncnc3sc4c(c23)CCC4)CC1)c1ccc(Cl)cc1` (stereo not drawn), the Activity was found to be 1%.

With `CN1CCc2c(sc3ncnc(N4CCN(C(=O)C(CNC5CCCCC5)c5ccc(Cl)cc5)CC4)c23)C1` (stereo not drawn), the Activity is 84%.

On to `CC(C)NCC(C(=O)N1CCN(c2ncnc3sc4c(c23)CCN(C)C4)CC1)c1ccc(Br)cc1` (stereo not drawn), for which the Activity was 69%.

The test system of a further experiment is Huh-7. In words: Induction of autophagy flux arrest in human Huh-7 cells assessed as reduction in LC3 by immunofluorescence staining based assay. It is filed as functional, cell-based. The method in brief: (§3)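 Huh-7 cells with or without 0.2 µM compound were immunofluorescently co-stained for LC3 (autophagosome) and LAMP1 (lysosome). Co-localization was assessed by fluorescence imaging.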
On to `CC(C)NC[C@@H](C(=O)N1CCN(c2ncnc3c2[C@H](C)C[C@H]3O)CC1)c1ccc(Cl)cc1` [IPATASERTIB], for which the outcome was Active.

The test system of another experiment is Hep 3B2. In words: Cytotoxicity against human Hep3B cells assessed as reduction in cell viability by MTT assay. The experiment is classed as functional, cell-based. The method in brief:
as §2
As for `CC(C)NC[C@@H](C(=O)N1CCN(c2ncnc3c2[C@H](C)C[C@H]3O)CC1)c1ccc(Cl)cc1` [IPATASERTIB], the IC50 was found to be 389 nM.

Turning to `CCNCC(C(=O)N1CCN(c2ncnc3sc4c(c23)CCC4)CC1)c1ccc(Cl)cc1` (stereo not drawn), the IC50 turned out to be 541 nM.

As to `CCCCNCC(C(=O)N1CCN(c2ncnc3sc4c(c23)CCC4)CC1)c1ccc(Cl)cc1` (stereo not drawn), the 50% inhibitory concentration (IC50) was determined as 833 nM.

The target of the next experiment is RAC-gamma serine/threonine-protein kinase (Homo sapiens, UniProt Q9Y243, S472D). In words: Inhibition of full length human Akt3 S472D mutant using GRPRTSSFAEGKK as substrate incubated for 40 mins by scintillation counting method. The method, boiled down:
(§4)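 Eurofins KinaseProfiler enzymatic assay on human Akt isoforms. IC50 values are the mean of at least three independent replicates ± standard deviation.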
Compound `CCNCC(C(=O)N1CCN(c2ncnc3sc4c(c23)CCC4)CC1)c1ccc(Cl)cc1` (stereo not drawn) displayed an IC50 of 101 nM.

Consider `CCCCNCC(C(=O)N1CCN(c2ncnc3sc4c(c23)CCC4)CC1)c1ccc(Cl)cc1` (stereo not drawn), for which inhibition was half-maximal at 137 nM (IC50).

For a further experiment, the system named is Huh-7. In words: Cytotoxicity against human Huh-7 cells assessed as reduction in cell viability by MTT assay. The experiment is classed as functional, cell-based. The method in brief: as §2
With `CC(C)NC[C@@H](C(=O)N1CCN(c2ncnc3c2[C@H](C)C[C@H]3O)CC1)c1ccc(Cl)cc1` [IPATASERTIB], the half-maximal inhibitory concentration (IC50) was 167 nM.

Take `CCNCC(C(=O)N1CCN(c2ncnc3sc4c(c23)CCC4)CC1)c1ccc(Cl)cc1` (stereo not drawn): the IC50 is 283 nM.

With `CCCCNCC(C(=O)N1CCN(c2ncnc3sc4c(c23)CCC4)CC1)c1ccc(Cl)cc1` (stereo not drawn), the IC50 turned out to be 367 nM.

The test system of another experiment is RAC-beta serine/threonine-protein kinase (Homo sapiens), P31751 [S474D]. In words: Inhibition of full length human Akt2 S474D mutant assessed as remaining activity at 1 uM using GRPRTSSFAEGKK as substrate incubated for 40 mins by scintillation counting method relative to control. The method in brief:
as §1
In the case of `CC(C)NCC(C(=O)N1CCN(c2ncnc3sc4c(c23)CCN(C)C4)CC1)c1ccc(Cl)cc1` (stereo not drawn), the Activity came to 91%.

`CCNCC(C(=O)N1CCN(c2ncnc3sc4c(c23)CCC4)CC1)c1ccc(Cl)cc1` (stereo not drawn): the Activity turned out to be 58%.

On to `COc1ccc(C(CNC(C)C)C(=O)N2CCN(c3ncnc4sc5c(c34)CCN(C)C5)CC2)cc1` (stereo not drawn), for which the Activity worked out at 78%.

As to `CCCCNCC(C(=O)N1CCN(c2ncnc3sc4c(c23)CCC4)CC1)c1ccc(Cl)cc1` (stereo not drawn), the Activity worked out at 56%.

Regarding `CN1CCc2c(sc3ncnc(N4CCN(C(=O)C(CNC5CCCCC5)c5ccc(Cl)cc5)CC4)c23)C1` (stereo not drawn), the Activity turned out to be 88%.

Take `CC(C)NCC(C(=O)N1CCN(c2ncnc3sc4c(c23)CCN(C)C4)CC1)c1ccc(Br)cc1` (stereo not drawn): the Activity is 86%.

For another experiment, the system named is Huh-7. The experiment in a line: Induction of autophagy flux arrest in human Huh-7 cells assessed as reduction in LAMP1 by immunofluorescence staining based assay. It is filed as functional, cell-based. The method in brief: as §3
Regarding `CC(C)NC[C@@H](C(=O)N1CCN(c2ncnc3c2[C@H](C)C[C@H]3O)CC1)c1ccc(Cl)cc1` [IPATASERTIB], the result was Active.

System in a further experiment: not listed separately
In words: Inhibition of full length human Akt1 […] mutant using GRPRTSSFAEGKK as substrate incubated for 40 mins by scintillation counting method. The method, boiled down:
as §4
With `CC(C)NC[C@@H](C(=O)N1CCN(c2ncnc3c2[C@H](C)C[C@H]3O)CC1)c1ccc(Cl)cc1` [IPATASERTIB], inhibition was half-maximal at 19 nM (IC50).

Compound `CCNCC(C(=O)N1CCN(c2ncnc3sc4c(c23)CCC4)CC1)c1ccc(Cl)cc1` (stereo not drawn) had an IC50 of 125 nM.

On to `CCCCNCC(C(=O)N1CCN(c2ncnc3sc4c(c23)CCC4)CC1)c1ccc(Cl)cc1` (stereo not drawn), for which 166 nM corresponded to half-maximal inhibition (IC50).
